Measurements: ChEMBL document CHEMBL1152997, “Prevalence of and molecular basis for tuberculosis drug resistance in the Republic of Georgia: validation of a QIAplex system for detection of drug resistance-related mutations” (2008)

Tests used:
Type in all cases: functional
[1] = test system: Mycobacterium tuberculosis; test: Antimycobacterial activity against Mycobacterium tuberculosis clinical isolates from tuberculosis patient assessed as percent sensitive isolates at 4 ug/ml by absolute-concentration method
Procedure, shortened: (§1)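 Consecutive clinical M. tuberculosis isolates (196), Tbilisi, Jan–Mar 2006, primary culture on Lowenstein-Jensen medium. Suspension adjusted to 1 McFarland in sterile saline. 0.2 ml was plated onto drug-containing solid medium: a 10-fold dilution series for the 2, 4 and 40 µg/ml media, and a 100-fold dilution for the 0.2 µg/ml medium. Incubation at 37°C, 5–10% CO2, 28 days.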

[2] = test system: Mycobacterium tuberculosis; test: Antimycobacterial activity against Mycobacterium tuberculosis clinical isolates from tuberculosis patient assessed as percent specific isolates at 4 ug/ml by absolute-concentration method
[3] = test system: Mycobacterium tuberculosis; test: Antimycobacterial activity against Mycobacterium tuberculosis clinical isolates from tuberculosis patient assessed as percent sensitive isolates at 2 ug/ml by absolute-concentration method; procedure, shortened: as §1
[4] = test system: Mycobacterium tuberculosis; test: Antimycobacterial activity against Mycobacterium tuberculosis clinical isolates from tuberculosis patient assessed as percent specific isolates at 2 ug/ml by absolute-concentration method
[5] = test system: Mycobacterium tuberculosis; test: Antimycobacterial activity against Mycobacterium tuberculosis clinical isolates from tuberculosis patient assessed as percent specific isolates at 40 ug/ml by absolute-concentration method
[6] = test system: Mycobacterium tuberculosis; test: Antimycobacterial activity against Mycobacterium tuberculosis clinical isolates from tuberculosis patient assessed as percent sensitive isolates at 40 ug/ml by absolute-concentration method; procedure, shortened: as §1
[7] = test system: Mycobacterium tuberculosis; test: Antimycobacterial activity against Mycobacterium tuberculosis clinical isolates from tuberculosis patient assessed as percent specific isolates at 0.2 ug/ml by absolute-concentration method
[8] = test system: Mycobacterium tuberculosis; test: Antimycobacterial activity against Mycobacterium tuberculosis clinical isolates from tuberculosis patient assessed as percent sensitive isolates at 0.2 ug/ml by absolute-concentration method; procedure, shortened: as §1

## CN[C@@H]1[C@H](O[C@H]2[C@H](O[C@H]3[C@H](O)[C@@H](O)[C@H](N=C(N)N)[C@@H](O)[C@@H]3N=C(N)N)O[C@@H](C)[C@]2(O)C=O)O[C@@H](CO)[C@H](O)[C@H]1O [STREPTOMYCIN]
[1]
  Activity: 69.6%
[2]
  Activity: 99.2%

## CC[C@@H](CO)NCCN[C@@H](CC)CO [ETHAMBUTOL]
[3]
  Activity: 50%
[4]
  Activity: 98.9%

## CO[C@H]1/C=C/O[C@@]2(C)Oc3c(C)c(O)c4c(O)c(c(/C=N/N5CCN(C)CC5)c(O)c4c3C2=O)NC(=O)/C(C)=C\C=C\[C@H](C)[C@H](O)[C@@H](C)[C@@H](O)[C@@H](C)[C@H](OC(C)=O)[C@@H]1C [RIFAMPIN]
[5]
  Activity: 99.4%
[6]
  Activity: 94.5%

## NNC(=O)c1ccncc1 [ISONIAZID]
[7]
  Activity: 96.1%
[8]
  Activity: 85.4%
